Test results published in ChEMBL document CHEMBL1131072, “Synthesis, physicochemical properties, and evaluation of N-substituted-2-alkyl-3-hydroxy-4(1H)-pyridinones” (J Med Chem, 1998).
Blank lines part the entries; values can stand above or below the molecule they belong to.

Legend:
[1] = Partition coefficient (logD7.4); format: physicochemical; conditions: octanol/water, pH 7.4
Procedure, shortened: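 Shake-flask used a 100:1 or 1:100 phase ratio, 1 h stirring, centrifugation, and aqueous absorbance, repeated at least four times. Fe complexes were made at 10:1 ligand:Fe (10^-3/10^-4 M) and read at 460 nm. Reported as mean ± SD.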

[2] = system: Rattus norvegicus; assay: The amount iron excretion in the bile duct-cannulated rats when iron chelator administered orally at dose 142 mg/kg; format: functional; conditions: route oral
Procedure, shortened: (§1)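 Non-iron-overloaded male Fischer rats (200–240 g) with bile-duct cannulas in metabolic cages. Control bile/urine was collected for 3 h; chelator was then given subcutaneously or by gavage. Bile was collected in 3-h fractions over 24 h, plus 24-h urine. Iron was measured by bathophenanthroline colorimetry (TCA/HCl, 65 °C 4 h, A535) against iron standards after blank subtraction.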

[3] = system: Rattus norvegicus; assay: The amount iron excretion in the bile duct-cannulated rats when iron chelator administered subcutaneously at dose 142 mg/kg; format: functional; conditions: route subcutaneous; procedure, shortened: as §1
[4] = Compound was tested for equilibrium constants (pKa1) potentiometrically; format: physicochemical; conditions: read-out: pKa1
Procedure, shortened: (§2)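 Potentiometric titration in 0.1 M KCl (25 mL), acidified with 0.2 M HCl and titrated with 0.2 M KOH in 0.01-mL increments. Run at 25 ± 0.5 °C under argon, with the electrode zero set by a blank titration (Gran's plot). Data were fitted with TITRFIT; pKa accuracy ±0.02 pH unit.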

[5] = Compound was tested for equilibrium constants (pKa1) spectrophotometrically.; format: physicochemical; conditions: read-out: pKa1
Procedure, shortened: (§3)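 The UV/vis spectrum was recorded alongside each potentiometric titration step: 0.1 M KCl, HCl-acidified, titrated with 0.2 M KOH at 25 ± 0.5 °C under argon. Spectral data were fitted with TITRFIT (modified NONLIN) to give pKa, accurate to ±0.02 pH unit.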

[6] = Compound was determined for their affinity constants(log K3) with Fe(III) complex.; format: ADME
Procedure, shortened: (§4)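 Stepwise constants K1, K2 and K3 came from simultaneous spectrophotometric/potentiometric pH titrations of ligand with iron(III). Parameters were obtained by global optimization over titrations at several ligand and iron(III) concentrations, using the Fe3+/L− stepwise model (FeL2+, FeL2+, FeL3).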

[7] = Compound was determined for their affinity constants(log K1) with Fe(III) complex.; format: ADME
Procedure, shortened: (§5)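 Stepwise Fe(III) stability constants (K1, K2, K3) came from simultaneous spectrophotometric/potentiometric pH titrations of ligand with iron(III) at several ligand and Fe(III) concentrations. Parameters were fitted by global optimization, and spectra were followed across pH.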

[8] = Compound was determined for their affinity constants(log K2) with Fe(III) complex.; format: ADME; procedure, shortened: as §4
[9] = Compound was determined for their EDTA competition value(log beta3) of affinity constants.; format: ADME
Procedure, shortened: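 Spectrophotometric competition against EDTA on an automated titration system. The iron(III) complex was prepared at 5:1 ligand:Fe molar ratio in 0.1 M MOPS, pH 7.4, then titrated with EDTA. Spectral data were fitted in COMPT1 to give log β3, accurate to ±0.02 log unit.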

[10] = Compound was tested for equilibrium constants (pKa3) of the (carboxyalkyl) pyridinone corresponds to the […] function potentiometrically; format: physicochemical; conditions: read-out: pKa3; procedure, shortened: as §2
[11] = Compound was tested for equilibrium constants (pKa3) of the (carboxyalkyl) pyridinone corresponds to the […] function spectrophotometrically..; format: physicochemical; conditions: read-out: pKa3; procedure, shortened: as §3
[12] = Potentiometric values of pKa2 and pKa3
[13] = Spectrophotometric values of pKa2 and pKa3
[14] = system: Rattus norvegicus; assay: The amount iron excretion in the bile duct-cannulated rats when iron chelator administered orally at dose 132 mg/kg; format: functional; conditions: route oral; procedure, shortened: as §1
[15] = system: Rattus norvegicus; assay: The amount iron excretion in the bile duct-cannulated rats when iron chelator administered subcutaneously at dose 132 mg/kg; format: functional; conditions: route subcutaneous; procedure, shortened: as §1
[16] = Compound was tested for equilibrium constants (pKa2) of the (hydroxyalkyl)pyridinone corresponds to the 3-hydroxy function potentiometrically
[17] = Compound was tested for equilibrium constants (pKa2) of the (hydroxyalkyl)pyridinone corresponds to the 3-hydroxy function spectrophotometrically..
[18] = system: Rattus norvegicus; assay: The dose of the iron chelator administered in the bile duct-cannulated rats.; format: functional; procedure, shortened: as §1
[19] = system: Rattus norvegicus; assay: The amount iron excretion in the bile duct-cannulated rats when iron chelator administered orally.; format: functional; procedure, shortened: as §1
[20] = system: Rattus norvegicus; assay: The amount iron excretion in the bile duct-cannulated rats when iron chelator administered subcutaneously.; format: functional; procedure, shortened: as §1
[21] = system: Rattus norvegicus; assay: The amount iron excretion in the bile duct-cannulated rats when iron chelator administered orally at dose 122 mg/kg; format: functional; conditions: route oral; procedure, shortened: as §1
[22] = system: Rattus norvegicus; assay: The amount iron excretion in the bile duct-cannulated rats when iron chelator administered subcutaneously at dose 122 mg/kg; format: functional; conditions: route subcutaneous; procedure, shortened: as §1
[23] = Compound was determined for their affinity constants(log K2) with Fe(III) complex; format: ADME; procedure, shortened: as §5
[24] = system: Rattus norvegicus; assay: The amount iron excretion in the bile duct-cannulated rats when iron chelator administered orally at dose 100 mg/kg; format: functional; conditions: route oral
Procedure, shortened: (§6)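 Male Fischer rats (200–240 g), non-iron-overloaded and bile duct-cannulated, were kept in metabolic cages. Control bile and urine were collected for 3 h, then compound was given (subcutaneously or by gavage). Bile was collected at 3-h intervals over 24 h, with urine pooled over 24 h. Buprenorphine was given for analgesia. Iron was read by bathophenanthroline colorimetry (535 nm) after acid digestion (65 °C, 4 h) against iron standards.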

[25] = system: Rattus norvegicus; assay: The amount iron excretion in the bile duct-cannulated rats when iron chelator administered subcutaneously at dose 100 mg/kg; format: functional; conditions: route subcutaneous; procedure, shortened: as §6

SMILES: CCOC(Cn1ccc(=O)c(O)c1C)OCC
logD [1]: 0.21

SMILES: CNC(=O)CCn1ccc(=O)c(O)c1C
logD [1]: -1.15

SMILES: COC(Cn1ccc(=O)c(O)c1C)OC
logD [1]: -0.46

SMILES: C=CCn1ccc(=O)c(O)c1CC
logD [1]: 0.47

SMILES: Cc1c(O)c(=O)ccn1C(C)C
logD [1]: 0.05

SMILES: COCCn1ccc(=O)c(O)c1C
logD [1]: -0.41

SMILES: Cc1c(O)c(=O)ccn1CCN
logD [1]: -1.55

SMILES: Cc1c(O)c(=O)ccn1CC(O)CO (stereo unspecified)
Dose [18]: 143 mg/kg | Iron excretion [19]: 104 µg/kg | Iron excretion [20]: 142 µg/kg

SMILES: CCc1c(O)c(=O)ccn1CC
logD [1]: 0.23

SMILES: CCCCCCn1ccc(=O)c(O)c1C
logD [1]: 1.89

SMILES: CCc1nccc(O)c1O
logD [1]: 0.05

SMILES: CCc1c(O)c(=O)ccn1CCOC
logD [1]: 0.04

SMILES: CCOCCCn1ccc(=O)c(O)c1CC
logD [1]: 0.72

SMILES: CCCn1ccc(=O)c(O)c1CC
logD [1]: 0.7

SMILES: Cc1c(O)c(=O)ccn1CCO
pKa [4]: 3.44 | pKa [5]: 3.43 | logD [1]: -1.1 | Iron excretion [21]: 272 µg/kg | Iron excretion [22]: 353 µg/kg | pKa [12]: 9.65 | pKa [13]: 9.72 | pKa [16]: 9.65 | pKa [17]: 9.72

SMILES: CCN(C)C(=O)CCn1ccc(=O)c(O)c1C
logD [1]: -0.66

SMILES: Cc1c(O)c(=O)ccn1CCC(=O)N(C)C
logD [1]: -1

SMILES: CCc1c(O)c(=O)ccn1C(C)C
logD [1]: 0.73

SMILES: Cc1c(O)c(=O)ccn1CCC(=O)NC(C)C
logD [1]: -0.47

SMILES: CCCCn1ccc(=O)c(O)c1CC
logD [1]: 1.22

SMILES: CCc1c(O)c(=O)ccn1C
logD [1]: -0.21

SMILES: Cc1c(O)c(=O)ccn1C [DEFERIPRONE]
Log K3 [6]: 9.8 | Log K1 [7]: 14.9 | Log K2 [23]: 12.2 | logD [1]: -0.77 | Iron excretion [24]: 351 µg/kg | Iron excretion [25]: 292 µg/kg | pKa [13]: 9.64

Continued, in another order:

logD [1]: -1.7
SMILES: Cc1c(O)c(=O)ccn1C(CO)CO

logD [1]: -1.08
SMILES: CNC(=O)CCCn1ccc(=O)c(O)c1C

logD [1]: -0.32
SMILES: CCc1c(O)c(=O)ccn1CCCO
Iron excretion [2]: 265 µg/kg | Iron excretion [3]: 634 µg/kg

logD [1]: -0.77
SMILES: Cc1c(O)c(=O)ccn1CC(C)(C)O

pKa [4]: 3.12 | pKa [5]: 3.22 | Log K3 [6]: 7.9 | Log K1 [7]: 16.6 | Log K2 [8]: 11.4 | Log beta3 [9]: 37 | logD [1]: -1.6 | pKa [10]: 9.89 | pKa [11]: 9.91 | pKa [12]: 9.89 | pKa [13]: 9.91
SMILES: CCc1c(O)c(=O)ccn1CCC(=O)O

logD [1]: -0.77
SMILES: COC(=O)CCn1ccc(=O)c(O)c1C

pKa [4]: 3.21 | pKa [5]: 3.42 | logD [1]: -1.38 | pKa [10]: 9.89 | pKa [11]: 9.99 | pKa [12]: 9.89 | pKa [13]: 9.99
SMILES: CCc1c(O)c(=O)ccn1CCCC(=O)O

logD [1]: -0.5
SMILES: Cc1nccc(O)c1O

pKa [4]: 3.31 | pKa [5]: 3.34 | Log K3 [6]: 9.4 | Log K1 [7]: 15.7 | Log K2 [8]: 11.6 | Log beta3 [9]: 36.8 | logD [1]: -0.66 | pKa [12]: 9.77 | pKa [13]: 9.75 | pKa [16]: 9.77 | pKa [17]: 9.75
SMILES: CCc1c(O)c(=O)ccn1CCO
Iron excretion [14]: 819 µg/kg | Iron excretion [15]: 698 µg/kg

logD [1]: -0.82
SMILES: CCNC(=O)CCn1ccc(=O)c(O)c1C

logD [1]: 0.12
SMILES: CCOCCCn1ccc(=O)c(O)c1C

logD [1]: 0.03
SMILES: C=CCn1ccc(=O)c(O)c1C

logD [1]: -0.24
SMILES: CCOC(=O)CCn1ccc(=O)c(O)c1C

logD [1]: 0.65
SMILES: Cc1c(O)c(=O)ccn1CC(C)C

logD [1]: -0.31
SMILES: CCn1ccc(=O)c(O)c1C

logD [1]: -0.28
SMILES: CCc1c(O)c(=O)ccn1CCCCO

logD [1]: 1.24
SMILES: CCCCCn1ccc(=O)c(O)c1C

logD [1]: 0.7
SMILES: CCCCn1ccc(=O)c(O)c1C

SMILES: Cc1c(O)c(=O)ccn1CCCO
Iron excretion [14]: 414 µg/kg | Iron excretion [15]: 383 µg/kg

logD [1]: -0.4
SMILES: CCCNC(=O)CCn1ccc(=O)c(O)c1C

logD [1]: -0.26
SMILES: COCC(C)n1ccc(=O)c(O)c1C (stereo unspecified)

logD [1]: -0.75
SMILES: Cc1c(O)c(=O)ccn1CCCCO

logD [1]: -2.75
SMILES: Cc1c(O)c(=O)ccn1CCCC(=O)O

logD [1]: -0.36
SMILES: CCN(CC)C(=O)CCn1ccc(=O)c(O)c1C

pKa [4]: 3.1 | pKa [5]: 3.19 | logD [1]: -2.92 | pKa [10]: 9.49 | pKa [11]: 9.51 | pKa [12]: 9.49 | pKa [13]: 9.51
SMILES: Cc1c(O)c(=O)ccn1CCC(=O)O
